Measurements from ChEMBL document CHEMBL4732089, “Novel σ antagonists designed for tumor therapy: Structure - activity relationships of aminoethyl substituted cyclohexanes” (Eur J Med Chem, 2021).
The source made the active and inactive calls. The calls are words filed in the database; no cut-off is given here.

Columns and labels:
[1] = target: Sigma non-opioid intracellular receptor 1 (Cavia porcellus, UniProt Q60492); assay: Displacement of [3H]-pentazocine from sigma1 receptor in guinea pig brain membrane incubated for 120 mins by liquid scintillation counting method; assay type: cell membranes
Sequence of Sigma non-opioid intracellular receptor 1 (Q60492 whole entry): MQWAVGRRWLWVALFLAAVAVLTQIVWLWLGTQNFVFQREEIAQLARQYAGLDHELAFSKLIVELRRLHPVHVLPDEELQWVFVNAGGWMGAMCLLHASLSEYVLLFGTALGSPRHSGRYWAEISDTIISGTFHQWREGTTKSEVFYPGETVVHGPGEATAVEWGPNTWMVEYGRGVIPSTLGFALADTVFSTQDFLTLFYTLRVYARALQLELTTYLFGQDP

[2] = target: T1, Sigma intracellular receptor 2 (Rattus norvegicus, UniProt Q5U3Y7); assay: Displacement of [3H]-di-o-tolylguanidine from sigma2 receptor in rat liver membrane incubated for 120 mins by liquid scintillation counting method relative to control; assay type: cell membranes
T1 sequence (Q5U3Y7 whole entry): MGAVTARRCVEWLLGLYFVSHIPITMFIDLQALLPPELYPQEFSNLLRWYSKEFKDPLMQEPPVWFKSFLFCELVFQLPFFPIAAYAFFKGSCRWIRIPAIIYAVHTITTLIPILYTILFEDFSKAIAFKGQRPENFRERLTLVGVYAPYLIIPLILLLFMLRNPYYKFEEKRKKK
In short: (§1)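 Competitive binding with [3H]di-o-tolylguanidine on rat liver membranes. Single-concentration values are % inhibition of radioligand binding at 1 µM test compound. Ki values are n = 3 (±SEM), except low-affinity compounds, which were measured once.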

[3] = target: T2, Sigma intracellular receptor 2 (Rattus norvegicus) (UniProt Q5U3Y7); assay: Displacement of [3H]-di-o-tolylguanidine from sigma2 receptor in rat liver membrane at 1 uM incubated for 120 mins by liquid scintillation counting method relative to control; assay type: cell membranes; in short: as §1
T2 sequence (whole entry): T1 sequence (Q5U3Y7 whole entry)

Sus scrofa = species on record: Sus scrofa; assay: Displacement of [3H]-MK-801 from NMDA receptor PCP binding site in pig brain cortex at 1 uM incubated for 150 mins by liquid scintillation counting method relative to control; assay type: tissue-based
DU-145 = assay: Antiproliferative activity against human DU145 cells assessed as reduction in cell viability at 10 uM incubated for 72 hrs by SRB assay; assay type: functional, cell-based
In short: (§2)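 Cells from ATCC were grown in RPMI 1640 with 10% FBS, glutamine and penicillin-streptomycin. Seeding was 1×10^3 (lung) or 2×10^3 (prostate) cells/well. After 24 h, compounds were added at 10 µM for 72 h. Cells were fixed with 10% TCA and stained with sulforhodamine B for 30 min. Dye was solubilized in Tris base and OD read at 510 nm. Results are expressed as % of DMSO-treated cells.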

[4] = Selectivity for sigma1 receptor in guinea pig brain membrane over sigma2 receptor in rat liver membrane; assay type: cell membranes
[5] = n-octanol/aqueous buffer distribution coefficient, log D of compound at pH 7.4 by LC-MS analysis; assay type: physicochemical
In short: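 Micro shake-flask method using 20 mM MOPS buffer pH 7.4 and n-octanol, mutually pre-saturated for 24 h. DMSO was kept below 1%. Three buffer:octanol volume ratios (1:1, 1:2, 2:1) were each run three times (n = 9). Tubes were vortexed 2 min and centrifuged 10 min at 20 °C. The aqueous layer was quantified by LC-MS against a matrix-matched calibration, and logD calculated from that concentration.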

[6] = Metabolic stability in mouse liver microsomes assessed as parent compound remaining measured after 90 mins in presence of NADPH
[7] = Drug metabolism in mouse liver microsomes assessed as metabolite 2-((1R,3S)-3-phenylcyclohexyl)ethanamine formation measured after 90 mins in presence of NADPH by LC-MS analysis; assay type: ADME, Microsome; settings: 1.5 h
In short: (§3)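 Incubation with mouse liver microsomes and NADPH for 90 min at 37 °C. Metabolites were identified by LC-MS with collision-induced dissociation.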

[8] = Drug metabolism in mouse liver microsomes assessed as metabolite 4-((1S,3R)-3-(2-(benzylamino)ethyl)cyclohexyl)benzene-1,2-diol formation measured after 90 mins in presence of NADPH by LC-MS analysis; assay type: ADME, Microsome; settings: 1.5 h; in short: as §3
PC-3 = assay: Antiproliferative activity against human PC-3 cells assessed as reduction in cell viability at 10 uM incubated for 72 hrs by SRB assay; assay type: functional, cell-based
In short: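 PC3 prostate cancer cells grown adherent in RPMI 1640 with 2% glutamine, 10% FBS and 1% penicillin-streptomycin. Seeded at 2 × 10^3 cells/well; compound added at 10 µM 24 h later for 72 h. Cells fixed in 10% TCA, stained with sulforhodamine B 30 min, washed with 1% acetic acid, dye solubilised in Tris base, OD read at 510 nm; viability given as % of DMSO-treated cells.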

[9] = target: Sigma non-opioid intracellular receptor 1 (Rattus norvegicus) (UniProt Q9R0C9); assay: Agonist activity at sigma1 receptor in rat PC12 cells assessed as reduction in KCl-induced Ca2+ influx at 10 nM measured after 30 mins by Fura2AM dye based fluorescence microscopic analysis; assay type: cell-based; settings: PC-12
Sequence of Sigma non-opioid intracellular receptor 1 (Rattus norvegicus) (Q9R0C9 whole entry, the tested form may be a part): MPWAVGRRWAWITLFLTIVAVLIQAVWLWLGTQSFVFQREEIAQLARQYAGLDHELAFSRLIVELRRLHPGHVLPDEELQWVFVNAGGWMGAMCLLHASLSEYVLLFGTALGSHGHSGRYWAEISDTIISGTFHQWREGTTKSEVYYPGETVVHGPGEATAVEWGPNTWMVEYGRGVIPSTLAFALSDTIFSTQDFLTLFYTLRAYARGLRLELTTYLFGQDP
In short: (§4)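 Single PC12 cells loaded with 0.5 µM fura-2-AM plus 0.01% Pluronic F-127, 30 min, 37 °C, in HEPES saline pH 7.4 (138 mM NaCl, 6 mM KCl, 2 mM CaCl2). Cells were then washed 30 min and perfused. Test compounds were at 10 nM, and Ca2+ influx was triggered with KCl. Excitation was at 340/380 nm and emission at 510 nm. The F340/F380 ratio was calibrated with KD 224 nM. 10–20 cells per slide, ≥5 independent experiments.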

[10] = target: Sigma non-opioid intracellular receptor 1 (Rattus norvegicus) (UniProt Q9R0C9); assay: Antagonist activity at sigma1 receptor in rat PC12 cells assessed as reduction in opipramol activity by measuring increase in Ca2+-influx at 10 nM measured after 30 mins in presence of KCl by Fura2AM dye based fluorescence microscopic analysis relative to control; assay type: cell-based; design: scale not given: the % may be the effect or the level left; in short: as §4
NCI-H441 = assay: Antiproliferative activity against human NCI-H441 cells assessed as reduction in cell viability at 10 uM incubated for 72 hrs by SRB assay; assay type: functional, cell-based; in short: as §2
NCI-H358 = assay: Antiproliferative activity against human NCI-H358 cells assessed as reduction in cell viability at 10 uM incubated for 72 hrs by SRB assay; assay type: functional, cell-based; in short: as §2
NCI-H522 = assay: Antiproliferative activity against human NCI-H522 cells assessed as reduction in cell viability at 10 uM incubated for 72 hrs by SRB assay; assay type: functional, cell-based; in short: as §2
CWR22R = assay: Antiproliferative activity against human 22Rv1 cells assessed as reduction in cell viability at 10 uM incubated for 72 hrs by SRB assay; assay type: functional, cell-based; in short: as §2

CN(C)CC[C@H]1CCC[C@@H](c2ccccc2)C1
Ki [1]: 10 nM
Ki [2]: 156 nM

c1ccc(CNCC[C@@H]2CCC[C@@H](c3ccccc3)C2)cc1 [listing 1 of 2 here]
Ki [1]: 1.8 nM
Ki [2]: 57 nM

NCC[C@@H]1CCC[C@@H](c2ccccc2)C1
Ki [1]: 43 nM
inhibition [3]: 43%
inhibition (Sus scrofa): 15%

CN(C)CC[C@@H]1CCC[C@H](c2ccccc2)C1
Ki [1]: 14 nM
Ki [2]: 76 nM

c1ccc(CNCC[C@H]2CCC[C@@H](c3ccccc3)C2)cc1
Ki [1]: 1.3 nM
Activity (DU-145): Active
Selectivity ratio [4]: 35
Ki [2]: 47 nM

NCC[C@H]1CCC[C@@H](c2ccccc2)C1
Ki [1]: 138 nM
inhibition [3]: 24%
inhibition (Sus scrofa): 14%

c1ccc(CNCC[C@@H]2CCC[C@H](c3ccccc3)C2)cc1 [listing 1 of 2 here]
Ki [1]: 0.61 nM
logD [5]: 3.23
remaining at 1.5 h [6]: 43%
Drug metabolism [7]: Metabolite_Detected
Ki [2]: 49 nM
Drug metabolism [8]: Metabolite_Detected

NCC[C@@H]1CCC[C@H](c2ccccc2)C1
Ki [1]: 167 nM
inhibition [3]: 38%
inhibition (Sus scrofa): 11%

c1ccc(CNCC[C@H]2CCC[C@H](c3ccccc3)C2)cc1
Ki [1]: 1.4 nM
logD [5]: 3.34
Activity (DU-145): inactive
Selectivity ratio [4]: 35
Ki [2]: 46 nM

NCC[C@H]1CCC[C@H](c2ccccc2)C1
Ki [1]: 603 nM
inhibition [3]: 60%
inhibition (Sus scrofa): 31%

CCCN(CCC)CCc1ccc(OC)c(OCCc2ccccc2)c1
Activity (PC-3): Active

c1ccc(CNCC[C@@H]2CCC[C@@H](c3ccccc3)C2)cc1 [listing 2 of 2 here]
Activity (DU-145): inactive
Selectivity ratio [4]: 35

c1ccc(CNCC[C@@H]2CCC[C@H](c3ccccc3)C2)cc1 [listing 2 of 2 here]
Activity (DU-145): Active

CN(C)CCC1CCCC(c2ccccc2)C1 (mixture of isomers)
Ki [1]: 4.2 nM
Ki [2]: 115 nM
inhibition (Sus scrofa): 25%

c1ccc(CCCCNCCC2CCCC(c3ccccc3)C2)cc1 (mixture of isomers)
Ki [1]: 3 nM
Ki [2]: 93 nM
inhibition (Sus scrofa): 11%

c1ccc([C@@H]2CCC[C@@H](CCN3CCCC3)C2)cc1 (relative stereo)
Ki [1]: 2 nM
Ki [2]: 33 nM
Activity [9]: inactive
Activity ([10]; PC-12, filed as antagonist): 100%
inhibition (Sus scrofa): 28%

c1ccc(CNCC[C@@H]2CCC[C@@H](c3ccccc3)C2)cc1 (relative stereo) [listing 1 of 2 here]
Ki [1]: 2.4 nM
Ki [2]: 268 nM

c1ccc([C@H]2CCC[C@@H](CCN3CCCC3)C2)cc1 (relative stereo)
Ki [1]: 3.6 nM
Ki [2]: 61 nM
inhibition (Sus scrofa): 36%

c1ccc([C@H]2CCC[C@H](CCN3CCN(c4ccccc4)CC3)C2)cc1 (relative stereo)
Ki [1]: 13 nM
Activity (DU-145): inactive
Ki [2]: 144 nM
inhibition (Sus scrofa): 0%

c1ccc(CNCC[C@@H]2CCC[C@H](c3ccccc3)C2)cc1 (relative stereo) [listing 1 of 2 here]
Ki [1]: 1.8 nM
Ki [2]: 130 nM

c1ccc([C@H]2CCC[C@@H](CCN3CCN(c4ccccc4)CC3)C2)cc1 (relative stereo)
Ki [1]: 16 nM
Activity (DU-145): inactive
Ki [2]: 118 nM
inhibition (Sus scrofa): 0%

c1ccc(CNCC[C@@H]2CCC[C@@H](c3ccccc3)C2)cc1 (relative stereo) [listing 2 of 2 here]
Activity [9]: inactive
Activity ([10]; PC-12, filed as antagonist): 100%
inhibition (Sus scrofa): 31%

c1ccc(CNCC[C@@H]2CCC[C@H](c3ccccc3)C2)cc1 (relative stereo) [listing 2 of 2 here]
Activity (NCI-H441): Active
Activity (NCI-H358): Active
Activity (PC-3): Active
Activity (DU-145): Active
Activity (NCI-H522): Active
Activity (CWR22R): Active
Activity [9]: inactive
Activity ([10]; PC-12): inactive
inhibition (Sus scrofa): 11%
